Source: PubChem
This is one part of a sample in which hits are shown more often than they occur.
Fibroblast inh – antiproliferative effect on LL 47 fibroblasts – human, LL 47 cells, CellTiter-Glo luminescence, primary screen. LL 47 human lung fibroblast viability, ATP luminescence; hits give low values. viability, % at 10 µM. 85,000 tested, 1.1% active. AID 719, 2007;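 active = viability at or below 50% in the single dose screen; inactive = viability above 50%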;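 note: compound exposure lasted 72 h before the ATP readout; 100% = median luminescence of untreated cell-only wells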
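Benchmarks: Cell-only wells, no compound | Test system: LL 47 human lung fibroblasts, passage 12 or lower | Input: 1,150 cells/well | Measured by: CellTiter-Glo luminescence measuring cellular ATP | Medium: IMEM, 15% FBS supplement | Schedule: Overnight attachment after seeding, then 72 h compound exposure at 37 °C | Doses: Compound addition at 0.1% DMSO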
Phagocytosis inh – inhibitors of macrophage phagocytosis, primary screen, imaging, J774A.1 cells, IgG beads. J774A.1 macrophage IgG-bead phagocytosis. inhibition, % at 5 µM. 110,000 tested, 0.07% active;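 active = inhibition above the mean of the plate negative controls plus 5 SD, cut at about 13% in these data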;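 note: phagocytic index as fraction of beads internalized from green versus red external bead signal; plate controls were DMSO negative control for no effect and cytochalasin-D positive control for full effect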
HUVEC inhibit – inhibitors of HUVEC proliferation, primary screen, cell-based, 384-well | CellTiter-Glo luminescence, 72 h; hits give low values | viability, % at 10 µM (by protocol) | 86,000 tested, 1.1% active | AID 648, 2007;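 active = viability at or below 30%; inactive = viability above 30%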;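 note: 100% = median luminescence of DMSO-only cell control wells on each plate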
H69AR growth 86K – proliferation blockers of H69AR lung cancer cells, primary screen, cell-based, human, 86K library; H69AR lung tumor viability, ATP luminescence, 72 h; hits give low values; viability, % at 10 µM; 85,000 tested, 6% active;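 active = viability at or below 40%; inactive = viability above 40%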;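 note: multidrug resistant small cell line overexpressing MRP-1 efflux transporter; 100% = mean luminescence of untreated control wells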
HCT116 PTEN-null – growth suppression of PTEN-null HCT116, primary screen, cell-based, CellTiter-Glo | HCT116 PTEN-null viability, 60 h; hits give low values | 140,000 tested, 1.2% active | AID 827, 2007 | viability, % at 10 µM;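 active = viability at or below a set limit, 4 SD under the median of all tested compounds, cut at about 3.7% in these data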;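 note: PTEN knockout HCT116 line with beta catenin targeted HCT116 as companion control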
HCT116 bCat-KO – primary screen for growth suppressors in beta-catenin knockout HCT116 cells (colon tumor, human). HCT116 beta-catenin knockout viability, CellTiter-Glo, 60 h; hits give low values. viability, % at 10 µM. 140,000 tested, 1.5% active;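 active = viability at or under a set limit, the compound median less 4 SD, cut at about 6% in these data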;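 note: 0% = Hyamine 1622 control at 20 µM and 100% = untreated cell control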
Numbers without * were called inactive; nt = no result shown.

SMILES	Fibroblast inh	Phagocytosis inh	HUVEC inhibit	H69AR growth 86K	HCT116 PTEN-null	HCT116 bCat-KO
Cc1cccc(-c2nnc(NC(=O)c3ccc(Cl)cc3)o2)c1	106	0	3.2*	25*	6	29
O=C(CCSc1nc2ccccc2s1)N/N=C/c1c(O)ccc2ccccc12	nt	-4	nt	nt	3.2*	4.6*
COc1ccc(Cn2c3nc4ccccc4nc3c3c(=O)n(Cc4ccco4)c(C)nc32)cc1	42*	-1	49	4.5*	nt	nt
O=C1CC(c2ccco2)CC(O)=C1C=Nc1cc(Cl)ccc1Cl (centres undefined)	nt	nt	nt	nt	92	99
C#CC(=O)N(c1ccc(OC)c(OC)c1)C(C(=O)NC1CCCC1)c1cccs1 (centres undefined)	nt	0	nt	nt	1.7*	1.3*
COc1ccc(OC)c(NS(=O)(=O)c2ccc(N3CCCC3=O)cc2)c1	nt	8	nt	nt	19	22
COc1cc(/C=N/NC(=O)CNc2n[nH]c(=O)[nH]c2=O)ccc1O	nt	-4	nt	nt	96	92
CCc1c(C)c(C#N)c2nc3ccccc3n2c1N(C)C	89	1	92	53	98	90
COc1ccccc1OCCn1cc(/C=N/n2cnnc2)c2ccccc21	nt	-9	nt	nt	69	68
Cc1ccc(S(=O)(=O)c2cc3c(=O)n4ccccc4nc3n(Cc3ccco3)c2=N)cc1C	73	nt	87	7.8*	62	70
O=C(CN1CCCCC1)Nc1cccc(-n2cnnn2)c1	nt	0	nt	nt	110	106
CC(C)c1[nH]nc2c1C(c1cccs1)C(C#N)=C(N)O2 (centres undefined)	80	nt	71	40*	58	57
COc1ccccc1-c1nn2c(-c3ccccc3Cl)nnc2s1	103	-1	89	80	nt	nt
CCC(=O)NC(C)C(c1cccs1)N1CCOCC1 (centres undefined)	97	nt	99	105	nt	nt
N#Cc1ccsc1NC(=O)CSc1ncn[nH]1	99	2	98	93	116	115
COc1ccc(Cl)cc1NC(=O)c1cc(-c2ccccc2O)n[nH]1	nt	-2	nt	nt	78	79
CCc1ccc(-c2nc(CN3CCC(C(=O)NCc4ccc(F)cc4)CC3)c(C)o2)cc1	96	0	14*	3.3*	51	43
Cc1ccc(S(=O)(=O)Nc2cccc3cccnc23)cc1	5.8*	0	46	1.9*	1.6*	1.6*
COc1cc(-c2cc(OC)c3c(C)oc(C)c3c(=O)c2)ccc1O	86	0	72	30*	55	47
CC1CCCCN1S(=O)(=O)c1ccc(S(=O)(=O)N2CCN(c3ccc(F)cc3)CC2)cc1 (centres undefined)	72	0	56	19*	90	85
O=C(Nc1ccccc1N1CCOCC1)c1cc(-c2ccco2)nc2ccccc12	93	nt	71	5.8*	52	63
Cc1ccc(-n2ncc3c(N4CCCC4)ncnc32)c(C)c1	97	nt	99	55	101	99
CC(C)(C)c1ccc(C(=O)CSc2n[nH]c(=O)[nH]c2=O)cc1	nt	-2	nt	nt	99	91
Cc1cc(NCCCn2ccnc2)n2nc(C)c(-c3ccc(Cl)cc3)c2n1	15*	0	2.3*	1.1*	4	5.5*
CC(NC(=O)c1cc2c(=O)n(C)c3ccccc3c2n1C)c1ccc2c(c1)OCCO2 (centres undefined)	100	nt	68	45	nt	nt
COc1ccc(NC(=O)Cn2cnc3c(cnn3-c3ccc(C)c(C)c3)c2=O)c(OC)c1	94	1	56	8.3*	11	44
Oc1ccc(Br)cc1-c1cc(-c2ccccc2F)[nH]n1	80	6	82	56	39	39
O=[N+]([O-])c1ccccc1Sc1nccn1Cc1ccccc1	nt	-9	nt	nt	99	92
O=C(CCCC(=O)OCC(Cl)=C(Cl)Cl)Nc1ccccc1	nt	-1	nt	nt	94	92
CCOc1ccc(-c2nc(N)ncc2-c2ccc(OC)cc2)c(O)c1	nt	-2	nt	nt	87	89
